ChEMBL document CHEMBL5058577, “EUbOPEN Chemogenomics Library 2 (Multiplex)” (2022)

System: HEK-293T
Assay: Multiplex assay against HEK293T
Format: toxicity, cell-based
Conditions: human
Method in brief: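 On a CQ1 microscope at 37°C and 5% CO2, live cells were imaged after compound addition. They had been stained at seeding with Hoechst33342, BioTracker Green Microtubule Cytoskeleton Dye, MitoTracker Red and Annexin V Alexa Fluor 680. CellPathfinder machine-learning gating assigned cells to Hoechst high-intensity objects or normal cells, normal cells to healthy, pyknosed or fragmented nuclei, and pyknosed cells to mitotic or apoptotic. Tubulin, mitochondrial-mass and membrane-permeability phenotypes are per cents of healthy-nucleus cells.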

[1] = 12 h, 1 µM, compound concentration 1 uM, replicate 1
[2] = 12 h, 1 µM, compound concentration 1 uM, replicate 2
[3] = 12 h, 10 µM, compound concentration 10 uM, replicate 1
[4] = 12 h, 10 µM, compound concentration 10 uM, replicate 2
[5] = 24 h, 1 µM, compound concentration 1 uM, replicate 1
[6] = 24 h, 1 µM, compound concentration 1 uM, replicate 2
[7] = 24 h, 10 µM, compound concentration 10 uM, replicate 1
[8] = 24 h, 10 µM, compound concentration 10 uM, replicate 2
[9] = 48 h, 1 µM, compound concentration 1 uM, replicate 1
[10] = 48 h, 1 µM, compound concentration 1 uM, replicate 2
[11] = 48 h, 10 µM, compound concentration 10 uM, replicate 1
[12] = 48 h, 10 µM, compound concentration 10 uM, replicate 2

Structure (SMILES): CC[C@@H](C)Nc1nc(C)nc2c(-c3ccc(OC)nc3C)c(C)nn12 [PEXACERFONT]
- Population Apoptotic (%) [1]: 33%
- Population Fragmented Nuclei (%) [1]: 7%
- Population Healthy Nuclei (%) [1]: 79%
- Population Hoechst High Intensity Objects (%) [1]: 6%
- Population Membrane Permeable-Phenotype (%) [1]: 0%
- Population Mitochondria Different-Phenotype (%) [1]: 45%
- Population Mitotic Cells (%) [1]: 66%
- Population Normal (%) [1]: 93%
- Population Pyknosed Nuclei (%) [1]: 13%
- Population Tubulin-Different-Phenotype (%) [1]: 34%
- Total Cell Count [1]: 399
- Population Apoptotic (%) [2]: 47%
- Population Fragmented Nuclei (%) [2]: 5%
- Population Healthy Nuclei (%) [2]: 82%
- Population Hoechst High Intensity Objects (%) [2]: 8%
- Population Mitochondria Different-Phenotype (%) [2]: 61%
- Population Mitotic Cells (%) [2]: 52%
- Population Normal (%) [2]: 91%
- Population Pyknosed Nuclei (%) [2]: 11%
- Population Tubulin-Different-Phenotype (%) [2]: 31%
- Total Cell Count [2]: 314
- Population Apoptotic (%) [3]: 38%
- Population Fragmented Nuclei (%) [3]: 6%
- Population Healthy Nuclei (%) [3]: 75%
- Population Hoechst High Intensity Objects (%) [3]: 8%
- Population Membrane Permeable-Phenotype (%) [3]: 0%
- Population Mitochondria Different-Phenotype (%) [3]: 59%
- Population Mitotic Cells (%) [3]: 61%
- Population Normal (%) [3]: 91%
- Population Pyknosed Nuclei (%) [3]: 17%
- Population Tubulin-Different-Phenotype (%) [3]: 54%
- Total Cell Count [3]: 451
- Population Apoptotic (%) [4]: 41%
- Population Fragmented Nuclei (%) [4]: 9%
- Population Healthy Nuclei (%) [4]: 74%
- Population Hoechst High Intensity Objects (%) [4]: 11%
- Population Membrane Permeable-Phenotype (%) [4]: 1%
- Population Mitochondria Different-Phenotype (%) [4]: 75%
- Population Mitotic Cells (%) [4]: 58%
- Population Normal (%) [4]: 88%
- Population Pyknosed Nuclei (%) [4]: 16%
- Population Tubulin-Different-Phenotype (%) [4]: 55%
- Total Cell Count [4]: 321
- Population Apoptotic (%) [5]: 24%
- Population Fragmented Nuclei (%) [5]: 8%
- Population Healthy Nuclei (%) [5]: 79%
- Population Hoechst High Intensity Objects (%) [5]: 3%
- Population Membrane Permeable-Phenotype (%) [5]: 0%
- Population Mitochondria Different-Phenotype (%) [5]: 26%
- Population Mitotic Cells (%) [5]: 75%
- Population Normal (%) [5]: 96%
- Population Pyknosed Nuclei (%) [5]: 11%
- Population Tubulin-Different-Phenotype (%) [5]: 21%
- Total Cell Count [5]: 508
- Population Apoptotic (%) [6]: 45%
- Population Fragmented Nuclei (%) [6]: 13%
- Population Healthy Nuclei (%) [6]: 76%
- Population Hoechst High Intensity Objects (%) [6]: 7%
- Population Mitochondria Different-Phenotype (%) [6]: 34%
- Population Mitotic Cells (%) [6]: 54%
- Population Normal (%) [6]: 92%
- Population Pyknosed Nuclei (%) [6]: 9%
- Population Tubulin-Different-Phenotype (%) [6]: 15%
- Total Cell Count [6]: 387
- Population Apoptotic (%) [7]: 37%
- Population Fragmented Nuclei (%) [7]: 6%
- Population Healthy Nuclei (%) [7]: 79%
- Population Hoechst High Intensity Objects (%) [7]: 7%
- Population Membrane Permeable-Phenotype (%) [7]: 1%
- Population Mitochondria Different-Phenotype (%) [7]: 46%
- Population Mitotic Cells (%) [7]: 62%
- Population Normal (%) [7]: 92%
- Population Pyknosed Nuclei (%) [7]: 14%
- Population Tubulin-Different-Phenotype (%) [7]: 52%
- Total Cell Count [7]: 612
- Population Apoptotic (%) [8]: 33%
- Population Fragmented Nuclei (%) [8]: 7%
- Population Healthy Nuclei (%) [8]: 78%
- Population Hoechst High Intensity Objects (%) [8]: 13%
- Population Membrane Permeable-Phenotype (%) [8]: 0%
- Population Mitochondria Different-Phenotype (%) [8]: 70%
- Population Mitotic Cells (%) [8]: 66%
- Population Normal (%) [8]: 86%
- Population Tubulin-Different-Phenotype (%) [8]: 48%
- Total Cell Count [8]: 371
- Population Apoptotic (%) [9]: 26%
- Population Fragmented Nuclei (%) [9]: 12%
- Population Healthy Nuclei (%) [9]: 80%
- Population Hoechst High Intensity Objects (%) [9]: 2%
- Population Membrane Permeable-Phenotype (%) [9]: 0%
- Population Mitochondria Different-Phenotype (%) [9]: 22%
- Population Mitotic Cells (%) [9]: 73%
- Population Normal (%) [9]: 97%
- Population Pyknosed Nuclei (%) [9]: 7%
- Population Tubulin-Different-Phenotype (%) [9]: 20%
- Total Cell Count [9]: 816
- Population Apoptotic (%) [10]: 41%
- Population Fragmented Nuclei (%) [10]: 10%
- Population Membrane Permeable-Phenotype (%) [10]: 1%
- Population Mitochondria Different-Phenotype (%) [10]: 27%
- Population Mitotic Cells (%) [10]: 58%
- Population Pyknosed Nuclei (%) [10]: 9%
- Population Tubulin-Different-Phenotype (%) [10]: 19%
- Total Cell Count [10]: 520
- Population Apoptotic (%) [11]: 40%
- Population Fragmented Nuclei (%) [11]: 13%
- Population Healthy Nuclei (%) [11]: 77%
- Population Hoechst High Intensity Objects (%) [11]: 7%
- Population Membrane Permeable-Phenotype (%) [11]: 1%
- Population Mitochondria Different-Phenotype (%) [11]: 45%
- Population Mitotic Cells (%) [11]: 59%
- Population Normal (%) [11]: 92%
- Population Pyknosed Nuclei (%) [11]: 9%
- Population Tubulin-Different-Phenotype (%) [11]: 38%
- Total Cell Count [11]: 692
- Population Fragmented Nuclei (%) [12]: 10%
- Population Healthy Nuclei (%) [12]: 72%
- Population Hoechst High Intensity Objects (%) [12]: 18%
- Population Membrane Permeable-Phenotype (%) [12]: 0%
- Population Mitochondria Different-Phenotype (%) [12]: 53%
- Population Mitotic Cells (%) [12]: 60%
- Population Normal (%) [12]: 81%
- Population Pyknosed Nuclei (%) [12]: 17%
- Population Tubulin-Different-Phenotype (%) [12]: 36%
- Total Cell Count [12]: 390
